# SIRT5 block – SIRT5 desuccinylase inhibitors, primary screen, biochemical, fluorescence imaging, single point, set 5; AID 652115, 2013; inhibition, % at 15 µM; Purified SirT5, succinyl-peptide AMC, trypsin-coupled fluorescence; NAD-dependent protein deacylase sirtuin-5, mitochondrial (Homo sapiens), Q9NXA8; actives 1.1% (n = 330,000); in the data active means inhibition above about 15%
# Target sequence (Q9NXA8 whole entry, looked up): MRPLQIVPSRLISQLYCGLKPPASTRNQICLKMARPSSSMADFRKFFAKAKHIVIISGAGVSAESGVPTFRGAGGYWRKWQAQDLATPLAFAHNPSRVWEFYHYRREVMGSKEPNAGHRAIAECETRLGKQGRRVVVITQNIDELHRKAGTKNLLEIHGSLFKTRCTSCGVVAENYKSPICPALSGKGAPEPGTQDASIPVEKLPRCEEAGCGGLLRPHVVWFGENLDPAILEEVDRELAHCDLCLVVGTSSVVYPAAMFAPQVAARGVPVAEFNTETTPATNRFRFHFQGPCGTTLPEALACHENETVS
# DENV2 CPE rescue – inhibitors of DENV2 cytopathic effect, primary screen, cell-based, plate reader, single concentration; DENV2-infected cells, cytopathic effect rescue; CPE inhibition, % at 9.99 µM; actives 1.7% (n = 350,000); in the data active means CPE inhibition above about 20%, passing the limit was not always enough; tested in BHK-21 cells;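 further: 0% = median of neutral control wells and 100% = median of positive control wells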
# FN deposit inh – inhibitors of fibronectin matrix deposition, primary screen, AH1F cells, Alexa488-fibronectin fluorescence, plate reader; inhibition, % at 12.6 µM; AH1F fibroblasts, overnight; actives 0.086% (n = 350,000);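 active means mean inhibition across replicates of 30% or more, regardless of how many single replicates reach that level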;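 further: positive control wells lacked labelled fibronectin entirely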
#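 material = AH1F fibroblast monolayer depositing Alexa488-labelled fibronectin into matrix | amount = 10000 AH1F cells/well | buffer or medium = DMEM plus 2% serum, read in PBS | incubation = 1 h cell adhesion before compound, then overnight fibronectin incubation | detection = fluorescence at 485 nm excitation, 525 nm emission | evaluation = percent inhibition as loss of matrix-bound fibronectin fluorescence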
# ARNT TACC3 PPI – disruptors of ARNT/TACC3 protein interaction, primary screen, biochemical, AlphaScreen, single concentration. AID 623870, 2012. AlphaScreen His-ARNT PAS-B/GST-TACC3 binding, luminescence; TACC3 fragment carries E629A point mutation. Transforming acidic coiled-coil-containing protein 3 (Homo sapiens), Q9Y6A5. inhibition, % at 9.99 µM. actives 0.66% (n = 390,000);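 active means mean inhibition of replicates at least 50% and at least half of replicates each reaching 50%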;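 further: 0% = complete ARNT plus TACC3 wells and 100% = ARNT alone without TACC3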
# Xi reactivation – activators of inactive X chromosome reactivation, primary screen, imaging, XiGFP fibroblasts, GFP high-content imaging, set 2; XiGFP mouse fibroblasts, % GFP-positive cells imaging, 3 d; cells co-treated with 5-aza-dC sensitizer; scaled so ellipticine positive control = 100%; activation, % at 7.58 µM; actives 0.055% (n = 360,000); AID 743238, 2013;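 active means mean normalized replicate activation at least 10% and every replicate at or above 10%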;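 further: 0% = median of on-plate neutral control wells and 100% = ellipticine 6 µM median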
#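 System: SV40-immortalized XiGFP fibroblast cells, line 68-5-11 / Incubation: 3-day compound exposure, then 15 min fixation at room temperature / Compound: single concentration per compound, delivered by pin transfer / Buffer or medium: DMEM plus 5-aza-dC sensitizer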
# FGF22 binding – binders of human FGF22 protein, primary screen, FGF22 synaptogenesis inhibitor project, biophysical, thermal shift, single point | Fibroblast growth factor 22 (Homo sapiens), Q9HCT0 | recombinant FGF22 thermal shift, SYPRO orange fluorescence; percent of sucrose octasulfate shift, DMSO zero | activity (Tm shift, normalised), % at 9.99 µM | actives 1.5% (n = 340,000);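 active means mean Tm shift, scaled 0 neutral to 100 positive control, at about 1.3% or above, every replicate too, limit read from the data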
# Target sequence (Q9HCT0 whole entry, looked up): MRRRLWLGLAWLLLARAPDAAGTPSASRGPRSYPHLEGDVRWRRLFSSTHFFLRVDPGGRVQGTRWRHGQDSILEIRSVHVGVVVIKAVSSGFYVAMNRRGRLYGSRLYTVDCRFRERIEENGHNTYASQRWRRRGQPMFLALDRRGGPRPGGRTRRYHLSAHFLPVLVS
# * marks the source's active call; other numbers are inactive results; / = no result shown; ! = repeats disagree. In the library only some 3.8% were active in any assay of this set; here they are far more common.
SMILES,SIRT5 block,DENV2 CPE rescue,FN deposit inh,ARNT TACC3 PPI,Xi reactivation,FGF22 binding
OCCC1CN(Cc2nc(-c3ccccc3)cs2)CCN1Cc1ccc(F)cc1 (configuration not stated),3,8,2,1,0,43*
OCc1ccccc1-c1cnc2cccnn12,/,-7,-2,/,0,55*
C=CC[C@H](CC(=O)NCCO)C(=O)NCCOC(=O)[C@@H](CC=C)Cc1ccc(F)cc1,/,47*,-3,1,0,0
O=S(=O)(c1cccc(Br)c1)N1CCN(C(=S)NCC2CCCO2)CC1 (configuration not stated),-7,68*,-27,/,0,0
C[C@H]1CN([C@@H](C)CO)C(=O)c2cc(NC(=O)Nc3ccc(C(F)(F)F)cc3)ccc2O[C@@H]1CN(C)Cc1ccc(-c2ccccc2)cc1,0,-1,/,-4,-1,1
O=C(c1cccc(F)c1)N1CCN(C(=O)C2CC2)CC1,/,/,8,0,/,/
COc1ccc(CN(C)C[C@@H]2Oc3ccc(NC(=O)CCN4CCOCC4)cc3C(=O)N([C@@H](C)CO)C[C@@H]2C)cc1,/,-4,/,/,0,0
C#CCOCCOCCOCCNc1nc(N2CCN(C(=O)[C@H](CCC(=O)O)n3cc(C(N)CC(C)C)nn3)CC2)nc(N2CCN(C(=O)[C@H](Cc3cc4ccccc4[nH]3)n3cc(C(N)CC(C)C)nn3)CC2)n1 (some centres not stated),/,/,/,-3,/,/
Cc1cc(-c2c(C)[nH]n(-c3ccc(Cl)cc3)c2=O)n[nH]1,/,/,-3,57*,/,/
CC(=O)N1Cc2cc(C(=O)NCc3cc(F)cc(F)c3)nc(-c3cccc(C4=CCCC4)c3)c2[C@H]1CCO,15*,-13,/,/,/,-1
C[C@@H]1CN([C@H](C)CO)C(=O)c2cccc(NC(=O)Nc3ccc4c(c3)OCO4)c2O[C@@H]1CN(C)S(=O)(=O)c1cn(C)cn1,16*,-11,-6,-5,0,-1
Cc1ccc2c(c1)[C@H]1[C@H](CO2)[C@H](c2ccccc2)[C@]2(C)C(=O)Nc3ccc(Cl)cc3C(=O)N12,16*,7,6,-1,1,-1
OC[C@H]1[C@@H](c2ccccc2)C2(CN(Cc3nccs3)C2)N1Cc1ccncc1,/,/,/,/,0,/
C[C@H]1CN([C@@H](C)CO)C(=O)c2cc(NC(=O)Cc3ccccc3)ccc2O[C@@H]1CN(C)Cc1ccc(-c2ccccc2)cc1,/,/,/,/,0,/
N#CCC(=O)c1ccccc1Oc1ccc(Cl)cc1,0,10,5,-3,0,44*
CN(C)c1ccc2c(c1)[C@@H]1C[C@@H](CC(=O)N3CCc4ccccc4C3)O[C@H](CO)[C@@H]1O2,1,12,/,0,0,-1
Cc1ccc(S(=O)(=O)NC(C)(C)CN2CCC(Cc3ccccc3)CC2)cc1,0,1,-6,-8,0,44*
Cc1ccc(-c2nc3c(Cl)cc(C(F)(F)F)cn3c2Cc2cccc(F)c2)cc1,22*,-2,13,/,0,0
O=C(CC1C(=O)N(c2ccc(Cl)cc2)C(=S)N1CCc1ccncc1)Nc1ccc(F)cc1 (configuration not stated),-1,4,/,-2,/,2.3*
CCn1c(SC)nnc1-c1nn(-c2ccccc2)ccc1=O,-2,8,-1,3,0,43*
O=C(Cn1c(C(F)(F)F)nc2ccccc21)N=Nc1c(O)[nH]c2ccc(Br)cc12,1,-3,2,/,0,43*
CN(C)CCCNC(=O)C[C@@H]1CC[C@@H](NC(=O)Cc2cccnc2)[C@H](CO)O1,-2,-5,-10,4,0,0
CC(C)c1ccc(NC(=O)COC(=O)COc2ccccc2)cc1,0,/,-2,/,0,43*
O=C(Nc1cccc(Cl)c1)N1CCN(c2ncccn2)CC1,/,/,7,0,/,/
COc1ccc(NC(=O)Nc2cccc3c2O[C@@H](CN(C)C(=O)Nc2c(C)noc2C)[C@@H](C)CN([C@H](C)CO)C3=O)cc1,-9,8,-6,15,0,0
SMILES,SIRT5 block,DENV2 CPE rescue,FN deposit inh,ARNT TACC3 PPI,Xi reactivation,FGF22 binding
CCCNC(=O)N1CC2(CN(C(=O)Cc3cccnc3)C2)c2c([nH]c3cc(OC)ccc23)[C@H]1CO,-2,10,/,/,0,/
C[C@@H](NC(=O)C[C@@H]1CC[C@@H]2[C@H](COC[C@H](O)CN2C)O1)c1ccccc1,-6,4,-6,8,0,0
COc1ccc(CN(C)C[C@H]2Oc3ccc(NC(=O)C4CCCCC4)cc3CC(=O)N([C@H](C)CO)C[C@H]2C)cc1,1,-3,/,2,0,0
O=C(c1ccccc1)c1ccc2ccccc2c1,/,-2,1,-1,0,0
C[C@@H]1CN([C@@H](C)CO)C(=O)c2c(c3ccccc3n2C)-c2ccccc2CO[C@H]1CN(C)C(=O)Nc1cccc(C(F)(F)F)c1,/,/,6,/,-1,/
O=C(COC(=O)c1ccc2ccccc2n1)Nc1cccc(S(=O)(=O)NC2=NCCCCC2)c1,0,-4,2,-6,0,43*
Cc1ccccc1OCC(=O)NCCNC(=O)c1ccccn1,30*,4,-6,0,0,0
CCN1/C(=C/C=C/c2sc3ccccc3[n+]2CC)Sc2ccccc21,/,/,/,15,/,/
C[C@@H]1CCCCO[C@H](CN(C)Cc2ccc(C(=O)O)cc2)[C@H](C)CN([C@@H](C)CO)C(=O)c2cc(NC(=O)Nc3cccc4ccccc34)ccc2O1,3,5,/,6,-1,1
CC(C)NC(=O)N1C[C@H]2[C@@H](c3ccccc31)[C@H](CO)N2C(=O)Nc1ccc(F)cc1,1,1,-3,-7,0,0
O=C(COC(=O)C1CC1)Nc1ncc(Cl)cc1Cl,2,12,-1,0,0,0

# Screens deposited in PubChem by Broad Institute.
